Measurements: ChEMBL document CHEMBL1157184, “Hymenoic acid, a novel specific inhibitor of human DNA polymerase lambda from a fungus of Hymenochaetaceae sp” (Bioorg Med Chem, 2008)
Calls of active or inactive are those of the source. No cut-off for these calls is given here.

Key:
[1] = molecular target: DNA polymerase beta (Rattus norvegicus) (UniProt P06766); test: Inhibition of rat DNA polymerase beta at 200 uM
In short: (§1)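 Compound dissolved in DMSO and sonicated 30 s, then held with each polymerase (final 0.05 U) in 50 mM Tris-HCl pH 7.5, 1 mM DTT, 50% glycerol, 0.1 mM EDTA at 0 °C for 10 min. Reaction with poly(dA)/oligo(dT)12-18 and dTTP ran 60 min at 37 °C (Taq at 74 °C). Activity relative to no-compound control; means ± SEM, four independent experiments.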

Homo sapiens = species: Homo sapiens; test: Inhibition of human DNA polymerase gamma at 200 uM; in short: as §1
[2] = molecular target: T1, DNA polymerase iota (Homo sapiens) (UniProt Q9UNA4); test: Inhibition of human DNA polymerase iota at 200 uM; in short: as §1
T1 sequence (whole entry): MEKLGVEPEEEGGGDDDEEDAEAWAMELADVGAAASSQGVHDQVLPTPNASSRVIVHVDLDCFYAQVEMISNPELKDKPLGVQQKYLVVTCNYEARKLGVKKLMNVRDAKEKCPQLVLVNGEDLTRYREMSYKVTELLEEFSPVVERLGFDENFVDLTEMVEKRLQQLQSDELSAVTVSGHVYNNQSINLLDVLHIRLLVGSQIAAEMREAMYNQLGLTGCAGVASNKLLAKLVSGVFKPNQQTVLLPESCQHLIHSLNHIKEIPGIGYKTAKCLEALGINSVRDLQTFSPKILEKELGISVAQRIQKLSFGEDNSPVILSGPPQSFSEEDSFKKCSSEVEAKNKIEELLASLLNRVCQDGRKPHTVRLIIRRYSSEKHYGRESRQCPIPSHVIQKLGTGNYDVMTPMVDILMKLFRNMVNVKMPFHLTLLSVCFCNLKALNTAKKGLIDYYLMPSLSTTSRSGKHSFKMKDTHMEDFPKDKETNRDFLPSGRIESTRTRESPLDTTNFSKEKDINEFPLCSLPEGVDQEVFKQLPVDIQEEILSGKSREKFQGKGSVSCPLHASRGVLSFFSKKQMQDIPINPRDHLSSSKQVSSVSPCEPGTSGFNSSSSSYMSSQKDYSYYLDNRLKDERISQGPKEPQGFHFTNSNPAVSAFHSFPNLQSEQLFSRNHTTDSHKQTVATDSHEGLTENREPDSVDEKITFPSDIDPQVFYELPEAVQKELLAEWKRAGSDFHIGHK

[3] = molecular target: T2, DNA polymerase kappa (Homo sapiens) (UniProt Q9UBT6); test: Inhibition of human DNA polymerase kappa at 200 uM; in short: as §1
T2 sequence (whole entry): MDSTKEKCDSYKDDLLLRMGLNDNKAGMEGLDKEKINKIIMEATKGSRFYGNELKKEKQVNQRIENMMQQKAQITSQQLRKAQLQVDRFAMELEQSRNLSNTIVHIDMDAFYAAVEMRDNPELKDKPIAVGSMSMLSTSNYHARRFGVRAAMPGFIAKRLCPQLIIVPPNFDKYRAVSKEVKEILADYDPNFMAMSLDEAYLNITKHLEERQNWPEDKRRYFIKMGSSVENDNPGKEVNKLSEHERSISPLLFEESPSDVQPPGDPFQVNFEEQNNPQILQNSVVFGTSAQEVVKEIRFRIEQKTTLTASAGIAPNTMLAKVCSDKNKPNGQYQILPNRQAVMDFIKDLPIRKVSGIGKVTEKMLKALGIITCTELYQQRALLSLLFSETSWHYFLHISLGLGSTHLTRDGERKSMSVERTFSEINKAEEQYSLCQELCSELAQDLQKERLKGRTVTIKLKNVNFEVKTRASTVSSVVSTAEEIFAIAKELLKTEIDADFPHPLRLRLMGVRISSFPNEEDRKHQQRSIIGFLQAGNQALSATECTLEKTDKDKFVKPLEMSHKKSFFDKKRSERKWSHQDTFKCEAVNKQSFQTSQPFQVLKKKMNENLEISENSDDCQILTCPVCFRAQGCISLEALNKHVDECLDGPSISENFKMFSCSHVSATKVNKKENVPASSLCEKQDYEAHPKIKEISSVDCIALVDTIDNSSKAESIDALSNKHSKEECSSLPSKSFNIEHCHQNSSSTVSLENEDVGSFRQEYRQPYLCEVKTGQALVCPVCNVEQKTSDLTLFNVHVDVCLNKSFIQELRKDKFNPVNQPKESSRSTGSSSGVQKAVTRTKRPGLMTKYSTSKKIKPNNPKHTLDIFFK

[4] = molecular target: DNA polymerase (Drosophila melanogaster) (UniProt Q9GV40); test: Inhibition of fruit fly DNA polymerase epsilon at 200 uM; in short: as §1
Chain of DNA polymerase (Drosophila melanogaster) (Q9GV40 as listed by the source): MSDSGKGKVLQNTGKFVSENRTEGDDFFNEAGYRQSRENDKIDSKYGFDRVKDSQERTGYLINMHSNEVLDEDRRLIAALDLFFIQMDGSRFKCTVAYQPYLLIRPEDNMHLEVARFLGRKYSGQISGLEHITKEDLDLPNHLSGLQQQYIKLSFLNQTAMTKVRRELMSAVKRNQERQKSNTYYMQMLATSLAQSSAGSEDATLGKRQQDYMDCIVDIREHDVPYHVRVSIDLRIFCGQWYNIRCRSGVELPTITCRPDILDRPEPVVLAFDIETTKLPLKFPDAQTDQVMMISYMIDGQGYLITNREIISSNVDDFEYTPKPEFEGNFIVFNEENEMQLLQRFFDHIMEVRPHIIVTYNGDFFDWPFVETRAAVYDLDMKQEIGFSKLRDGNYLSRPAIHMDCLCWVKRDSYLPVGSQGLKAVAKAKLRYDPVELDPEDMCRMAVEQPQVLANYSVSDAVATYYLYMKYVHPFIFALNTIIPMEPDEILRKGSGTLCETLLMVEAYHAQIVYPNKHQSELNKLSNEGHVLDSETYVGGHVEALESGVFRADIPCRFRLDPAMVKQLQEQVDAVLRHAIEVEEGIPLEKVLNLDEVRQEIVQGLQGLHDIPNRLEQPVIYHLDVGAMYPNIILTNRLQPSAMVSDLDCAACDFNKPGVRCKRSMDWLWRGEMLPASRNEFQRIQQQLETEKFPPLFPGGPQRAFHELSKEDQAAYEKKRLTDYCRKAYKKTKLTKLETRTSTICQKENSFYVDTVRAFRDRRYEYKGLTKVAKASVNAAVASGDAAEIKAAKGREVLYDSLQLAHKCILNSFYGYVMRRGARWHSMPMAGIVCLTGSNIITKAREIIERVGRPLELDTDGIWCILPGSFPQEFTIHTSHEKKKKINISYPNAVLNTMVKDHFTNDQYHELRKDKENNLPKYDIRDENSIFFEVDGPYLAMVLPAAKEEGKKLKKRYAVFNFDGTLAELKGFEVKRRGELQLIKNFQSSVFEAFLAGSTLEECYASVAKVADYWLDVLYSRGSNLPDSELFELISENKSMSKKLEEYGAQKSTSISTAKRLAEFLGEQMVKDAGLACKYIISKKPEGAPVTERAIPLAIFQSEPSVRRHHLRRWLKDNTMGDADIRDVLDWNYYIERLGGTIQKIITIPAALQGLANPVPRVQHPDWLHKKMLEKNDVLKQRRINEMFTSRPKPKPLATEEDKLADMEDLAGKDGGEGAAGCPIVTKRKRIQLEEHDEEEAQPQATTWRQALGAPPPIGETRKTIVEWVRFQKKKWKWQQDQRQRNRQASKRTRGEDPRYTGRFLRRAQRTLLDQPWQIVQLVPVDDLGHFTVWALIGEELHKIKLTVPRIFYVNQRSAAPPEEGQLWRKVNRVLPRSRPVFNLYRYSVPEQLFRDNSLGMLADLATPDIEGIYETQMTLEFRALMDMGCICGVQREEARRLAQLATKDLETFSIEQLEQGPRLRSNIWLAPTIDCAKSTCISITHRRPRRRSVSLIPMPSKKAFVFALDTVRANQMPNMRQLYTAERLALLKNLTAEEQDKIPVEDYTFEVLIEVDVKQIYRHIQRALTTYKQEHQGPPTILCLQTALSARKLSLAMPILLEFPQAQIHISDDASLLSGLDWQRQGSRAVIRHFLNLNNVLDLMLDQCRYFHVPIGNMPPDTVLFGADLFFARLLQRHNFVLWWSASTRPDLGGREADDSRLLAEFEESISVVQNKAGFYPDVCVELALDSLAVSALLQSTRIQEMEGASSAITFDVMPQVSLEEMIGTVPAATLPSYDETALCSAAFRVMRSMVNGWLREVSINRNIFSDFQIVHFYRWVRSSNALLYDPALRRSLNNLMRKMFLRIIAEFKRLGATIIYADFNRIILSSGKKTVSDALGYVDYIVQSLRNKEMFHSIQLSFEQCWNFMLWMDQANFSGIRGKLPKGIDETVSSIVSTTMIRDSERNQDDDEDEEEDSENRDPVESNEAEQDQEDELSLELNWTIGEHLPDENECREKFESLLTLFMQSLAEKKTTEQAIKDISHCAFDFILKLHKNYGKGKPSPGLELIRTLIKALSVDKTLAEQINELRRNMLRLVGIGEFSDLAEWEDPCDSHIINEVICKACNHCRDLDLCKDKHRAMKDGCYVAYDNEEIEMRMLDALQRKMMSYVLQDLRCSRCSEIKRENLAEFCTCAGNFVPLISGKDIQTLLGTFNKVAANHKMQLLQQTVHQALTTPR

Escherichia coli = test: Inhibition of Escherichia coli DNA polymerase I Klenow fragment at 200 uM; in short: as §1
[5] = molecular target: DNA polymerase I, thermostable (Thermus aquaticus) (UniProt P19821); test: Inhibition of Taq polymerase at 200 uM; in short: as §1
Chain of DNA polymerase I, thermostable (Thermus aquaticus) (P19821 whole entry): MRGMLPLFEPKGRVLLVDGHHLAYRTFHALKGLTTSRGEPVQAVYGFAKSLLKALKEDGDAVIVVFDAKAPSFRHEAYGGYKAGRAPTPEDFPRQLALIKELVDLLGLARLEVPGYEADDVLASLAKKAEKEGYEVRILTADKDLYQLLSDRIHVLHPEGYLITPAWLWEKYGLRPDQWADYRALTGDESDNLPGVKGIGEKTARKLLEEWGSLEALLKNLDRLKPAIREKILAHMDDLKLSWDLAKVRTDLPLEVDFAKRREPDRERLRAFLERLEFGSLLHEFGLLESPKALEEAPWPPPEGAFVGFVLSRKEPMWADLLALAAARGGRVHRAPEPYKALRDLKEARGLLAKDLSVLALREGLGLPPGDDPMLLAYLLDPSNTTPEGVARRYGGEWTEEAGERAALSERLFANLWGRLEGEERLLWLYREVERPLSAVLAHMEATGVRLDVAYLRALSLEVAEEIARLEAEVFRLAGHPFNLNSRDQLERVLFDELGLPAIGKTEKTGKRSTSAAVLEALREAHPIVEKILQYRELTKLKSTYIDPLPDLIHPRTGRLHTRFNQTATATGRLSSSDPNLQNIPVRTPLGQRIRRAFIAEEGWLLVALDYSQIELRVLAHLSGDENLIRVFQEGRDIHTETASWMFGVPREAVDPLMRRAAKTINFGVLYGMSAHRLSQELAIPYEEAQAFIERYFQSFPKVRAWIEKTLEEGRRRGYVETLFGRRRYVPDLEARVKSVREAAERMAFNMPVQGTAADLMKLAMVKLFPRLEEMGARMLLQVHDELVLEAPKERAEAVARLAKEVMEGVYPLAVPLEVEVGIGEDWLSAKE

Mus musculus = species: Mus musculus; test: Inhibition of mouse inosine 5-monophosphate dehydrogenase type 2 at 200 uM
In short: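 Each enzyme (0.05 U) was incubated with 200 μM compound. Activity was expressed as a percentage of the activity without compound (100%). Means ± SEM of four independent experiments.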

[6] = tested on: T4 polynucleotide kinase (Bacteriophage T4); test: Inhibition of T4 polynucleotide kinase at 200 uM

Activity [1]: inactive
Activity (Homo sapiens): inactive
Activity [2]: inactive
Activity [3]: inactive
Activity [4]: inactive
Activity (Escherichia coli): inactive
Activity [5]: inactive
Activity (Mus musculus): inactive
Activity [6]: inactive
SMILES: C/C(=C\CC[C@H](C)C(=O)O)[C@H]1CC[C@H](C(=O)O)CC1
